# Screening results as filed in PubChem.
# An excerpt weighted towards active compounds, which were near 1.6% of everything screened.
# TRAIL sens C8 – sensitizes caspase-8 expressing cells to TRAIL; NB7+C8 cells + TRAIL, ATPlite viability luminescence; 360,000 tested, 1% active; inhibition (viability loss, TRAIL sensitization), % at 10 µM;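 active = compounds causing at least 50% loss of cell viability in the single-dose screen, relative to plate controls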
# PPC-1+TRAIL kill – kills PPC-1 cancer cells in the presence of TRAIL. PPC-1 cells + TRAIL, ATPLite viability luminescence. cell killing (% activity), % at 4 µM or 5 µM. 220,000 tested, 0.41% active. AID 1443;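 active = cell killing above 50% in the first pass at 4 µM, then a duplicate retest at 5 µM averaging 50% or more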;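 also: plate controls were cells with TRAIL plus DMSO for no effect and medium-only wells lacking cells for full effect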
# FLuc act counter – affects firefly luciferase, flagging false hits in luciferase stimulation screens; P08659; ATPlite luciferase biochemical, luminescence, 10 min; 0 = ATP-free wells, 1 = DMSO control; activation factor at 10 µM; 200,000 tested, under 10 active;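 active = luciferase activation factor, scaled between plate controls, of at least 2 with compound at 10 µM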
# Target sequence (P08659 whole entry, looked up): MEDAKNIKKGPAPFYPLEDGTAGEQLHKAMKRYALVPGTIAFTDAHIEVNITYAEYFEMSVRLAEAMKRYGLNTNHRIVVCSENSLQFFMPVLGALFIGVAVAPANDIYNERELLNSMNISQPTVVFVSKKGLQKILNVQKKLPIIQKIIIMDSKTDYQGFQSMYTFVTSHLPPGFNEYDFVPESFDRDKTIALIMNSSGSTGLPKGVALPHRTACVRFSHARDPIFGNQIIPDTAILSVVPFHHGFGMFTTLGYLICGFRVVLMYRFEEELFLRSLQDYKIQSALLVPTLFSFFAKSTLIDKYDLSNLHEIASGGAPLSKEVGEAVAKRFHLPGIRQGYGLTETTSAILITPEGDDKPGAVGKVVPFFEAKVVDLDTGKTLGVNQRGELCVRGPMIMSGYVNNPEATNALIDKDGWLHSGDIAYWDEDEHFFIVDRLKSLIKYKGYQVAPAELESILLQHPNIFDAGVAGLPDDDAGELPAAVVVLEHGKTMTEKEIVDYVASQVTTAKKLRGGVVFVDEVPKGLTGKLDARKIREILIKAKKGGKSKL
#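 System: luciferase plus luciferin reagent, cell-free; medium: PBS as buffer for the ATP substrate; dosing: test compounds dosed from 2 mM stocks in 100% DMSO; timing: 10 min post-reagent at room temperature; measured by: luminescence measurement of luciferase light output; evaluation: luciferase activation, seen as luminescence increase over controls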
# FLuc inh counter – inhibits firefly luciferase, flagging false hits in luciferase inhibition screens | ATPLite firefly luciferase biochemical luminescence, 10 min | AID 1006 | 200,000 tested, 1.5% active | inhibition, % at 10 µM;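 active = inhibition above about 50% when tested at 10 µM, limit read from the data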
# * = called active by the depositor; . = no result shown.
SMILES,TRAIL sens C8,PPC-1+TRAIL kill,FLuc act counter,FLuc inh counter
CCOC(=O)Cc1csc(NC(=O)/C=C/c2ccc(Cl)cc2)n1,55*,14,.,.
Cc1ccc(S(=O)(=O)N2CCCCC2)cc1NC(=O)Cn1ncc(Cl)c(Cl)c1=O,96*,.,.,.
c1cn2c(NC3CCCC3)c(-c3ccc(N4CCOCC4)cc3)nc2cn1,-21,42,0.2,81*
O=C(Nc1ccc(N2CCCC(O)C2)cc1)c1snc2c(=O)[nH]cnc12 (centres undefined),49,47,0.3,66*
Cc1cccc(Cn2cnc3c(nnn3Cc3ccccc3F)c2=O)c1,-8,2,1.1,-10
CC(=O)c1ccc(N=Nc2c(C)[nH][nH]c2=O)cc1,-7,.,.,.
N/C(=N\OC(=O)c1ccc2c(c1)OCO2)c1cccc([N+](=O)[O-])c1,4,10,0,96*
CC(=O)c1sc(NC(=O)c2cccc(C)c2)nc1C,25,18,0.5,51*
Cc1ccc2nc(-c3ccc(NC(=O)Cc4cccs4)cc3)[nH]c2c1,18,7,0.9,11
CCCn1c(SCC(=O)Nc2ccc(S(=O)(=O)N(C)C)cc2)n[nH]c1=O,-2,14,1,-1
O=C(N/N=C/c1ccncc1)c1cccc(NC(=O)c2ccc(Cl)cc2)c1,-8,9,1,0
Cc1ccc(/C=C/C(=O)Nn2cnnc2)cc1,6,1,0.6,41
OC(c1ccccc1)c1nc(-c2ccc3c(c2)OCO3)cs1 (centres undefined),-11,.,.,.
Cc1ccc(O)c(N=CC2=C(O)c3ccccc3C2=O)c1,23,17,0.7,32
COc1cccc(/C=N/NC(=O)c2cc(-c3cccn3C)n[nH]2)c1O,55*,30,0.6,38
Cn1c(CCNC(=O)c2ccco2)nc2cc(NC(=O)c3ccco3)ccc21,-1,11,0.8,18
Cc1nn(-c2ccccc2)c(Cl)c1CN(C(=O)CCl)c1ccc(Cl)cc1,97*,-3,1.1,-7
O=C(c1ccc(Cl)cc1)c1ccc(CN2C(=O)c3ccccc3C2=O)o1,6,3,1,-3
O=C(O)/C=C/C(=O)Nc1ccc(-c2ccccc2)cc1,9,18,0.5,53*
COc1cccc(NC(=O)Nc2ccc3nc(C)c(C)nc3c2)c1,3,.,.,.
Oc1c(N=Nc2ccc(F)cc2)ccc2ccccc12,53*,.,.,.
O=C(O)c1cccc(N/N=C/c2sc(N3CCOCC3)nc2-c2ccccc2)c1,20,5,0.4,60*
CCOC(=O)Cc1ccc(NC(=O)c2ccc(C(C)(C)C)cc2)cc1,32,48,0.5,54*
Cn1c(CNC(=O)C(Cc2ccccc2)NC(=O)c2ccccc2F)cc(=O)n(C)c1=O (centres undefined),-2,.,.,.
CC(=O)N1CCN(c2ccc(NC(=O)c3ccc(C)cc3)cc2)CC1,2,4,1,-2
SMILES,TRAIL sens C8,PPC-1+TRAIL kill,FLuc act counter,FLuc inh counter
CCCCN(C(=O)C1CCN(C(=O)c2ccccc2C)CC1)c1c(N)n(CC(C)C)c(=O)[nH]c1=O,19,.,.,.
CC1(C(=O)N/N=C/c2c(F)c(F)c(F)c(F)c2F)CC1(Cl)Cl (centres undefined),77*,.,.,.
O=C(NCc1ccccc1)C(c1ccc(C(F)(F)F)cc1)N1CCN(CCN2CCOCC2)CC1 (centres undefined),8,.,.,.
COc1ccc2oc(=N)c(C(=O)Nc3ccc(C)cc3)cc2c1,16,.,.,.
CCOC(=O)Cn1c(-c2ccccn2)nc2ccccc21,6,15,1,-4
Cc1ccc(N/N=C/c2c(O)cc(C)oc2=O)cc1,5,-10,0.3,68*
COc1ccccc1NC(=O)c1cc(Sc2nncn2C)nc2ccccc12,-7,33,1,-3
COc1cccc(-n2c(SCC(=O)N3CCCCC3)nc3c([nH]c4ccccc43)c2=O)c1,54*,4,1,-2
CCOC(=O)Cc1csc(NC(=O)/C=C/c2ccco2)n1,23,16,.,.
COc1ccc2c(c1OC)C(=O)N1c3ccccc3SC21 (centres undefined),27,5,0.5,54*
CC(C)(C)OC(=O)N1CCC(NC(=O)c2nc[nH]c2C(=O)NCC(=O)OCc2ccccc2)CC1,9,.,.,.
C=C(C)CN=CC1(C)CCC(C)=CO1 (centres undefined),-13,.,.,.
CC(=O)Nc1ccc(C(=O)N/N=C/c2cccnc2)cc1,5,22,1.1,-10
Cn1ncc(Cl)c(Oc2ccc(Cl)cc2)c1=O,6,8,1.1,-7
N/C(=N\OC(=O)c1ccc(Br)cc1)c1ccncc1,-10,22,0.3,68*
O=c1c2ccccc2cnn1Cc1ccc(Cl)c(Cl)c1,17,.,.,.
Cc1cccc(NC(=O)COC(=O)CCc2c[nH]c3ccccc23)c1,17,.,.,.
COc1cccc(C(=O)Nc2nc3c(s2)CN(C)CC3)c1,23,23,0.4,56*
COc1ccc(N=Nc2ccc(N)nc2N)cc1,0,14,.,.
Nc1ccccc1C=C1Cc2ccccc2C1=O,48*,.,.,.
c1ccc(-c2nc3ccccc3[nH]2)cc1,25,.,.,.
CCN=C1NN=C(c2cc(C)n(Cc3ccco3)c2C)CS1,8,28,0.1,91*
Cc1ccccc1Cn1nnc2c1C(=O)c1ccccc1C2=O,52*,.,.,.
CN(C)c1ccc(-c2nnc(-c3cccs3)o2)cc1,46,43,0.3,72*
NC(=O)N/N=C/c1cn(-c2ccccc2)nc1-c1cccs1,39,44,0.3,70*
SMILES,TRAIL sens C8,PPC-1+TRAIL kill,FLuc act counter,FLuc inh counter
N=c1oc2cc(O)ccc2cc1C(=O)Nc1nc2ccccc2s1,-2,-9,0.3,75*
O=C(O)c1ccc(N2C(=O)CC(SC(=Nc3ccccc3)Nc3ccccc3)C2=O)cc1 (centres undefined),-2,27,1,-2
CCC(C)c1ccc2oc(-c3ccc(NC(=O)Cn4cnc5c(=O)n(C)c(=O)n(C)c54)cc3)nc2c1 (centres undefined),80*,15,1,2
CC(=O)Nc1ccc2nc(-c3ccccc3)cn2c1,54*,47,0.3,70*
CN(C)c1ccc(/C=C/c2ccncc2)cc1,12,19,0.9,6
CC1CCN(S(=O)(=O)c2ccc3c(c2)C(=NO)c2cc(S(=O)(=O)N4CCC(C)CC4)ccc2-3)CC1,95*,97*,1,-2
CCNC(=S)NNC(=O)c1cc(-c2cccc(OC)c2)nc2ccccc12,21,51*,0.2,83*
Cc1ccc(NC(=O)COc2ccccc2C(=O)NCCc2ccccc2)cc1,11,.,.,.
CCCCN1C(C)=CC(=C2C(=O)c3ccccc3C2=O)C=C1C,66*,31,0.2,77*
Cc1ccc(NC(=O)Nc2c(Cl)cccc2Cl)cn1,-16,4,.,.
O=C1CCNc2ccc(-c3ccccc3)cc21,-24,6,1,4
CC(=O)c1sc(NC(=O)C(C)Oc2ccc3c(C)cc(=O)oc3c2)nc1C (centres undefined),-2,.,.,.
COc1ccc(CCNC(=O)C2CCN(Cc3nc(-c4cccc(Cl)c4)oc3C)CC2)cc1OC,54*,18,1.1,-8
COc1cc(/C=N/Nc2nc3ccccc3[nH]c2=O)ccc1O,-2,10,0.5,50*
